Results: article PMC3755449 (Nature communications, 2013)
Where a name gives a salt, the structure may show the parent alone.

Experiments:
[1] = tested on: schizont-infected RBCs (FVO clone); assay: Schizont rupture assay; assay type: cell-based, Plasmodium falciparum; details: 30 μM
[2] = tested on: P. falciparum clone FVO merozoites invading RBCs; assay: Invasion assay using purified invasive merozoites; assay type: cell-based, Plasmodium falciparum; details: 25 and 50 μM
Procedure, shortened: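 Merozoites come from an FVO line selected for prolonged free-merozoite survival. Synchronized schizonts are gradient-purified, ruptured 3 hr at 37°C, and merozoites are filtered twice through 1.2 μm. About 5×10⁷ merozoites are gassed with 2.5×10⁷ pre-warmed RBCs and a range of compound concentrations for 3–4 hr at 37°C. Free merozoites are removed at 50 g for 7 min. Rings are counted by SYBR green/MitoTracker flow cytometry; IC50 by nonlinear regression.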

[3] = tested on: AMA1 secretion onto merozoite surface; assay: IFA of AMA1 secretion from micronemes; assay type: cell-based, Plasmodium falciparum; details: non-permeabilizing IFA, 60 μM
Procedure, shortened: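 Schizonts rupture with or without test compound (60 μM) present beforehand. Released merozoites are probed with polyclonal anti-AMA1 antibodies by immunofluorescence under non-permeabilizing conditions to assess surface AMA1.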

[4] = molecular target: Recombinant, his-tagged AMA1 (apical membrane antigen 1), 3D7 allele (Plasmodium falciparum (3D7 allele)) (UniProt Q7KQK5); assay: AlphaScreen or HTRF

Molecule	merozoite release from schizont-infected RBCs [1]	inhibition of merozoite invasion [2]	AMA1 secretion from micronemes [3]	IC50 [4]
CN(C)CCCN1c2ccccc2C(C)(C)c2ccccc21 [NCGC00014044, Dimetacrine]	not affected	inhibited merozoite invasion		
Clc1cccc(C(c2ccc3[nH]cnc3c2)n2ccnc2)c1 (stereo not drawn) [NCGC00181034, Liarozole hydrochloride]	not affected	inhibited merozoite invasion	not affected	
DITQQAKDIGAGPVASCFTTRMSPPQQICLNSVVNTALSTSTQSAMK [Untagged RON2L peptide]				100 nM
